According to ChEMBL document CHEMBL1153527, “Discovery of a novel series of quinolone and naphthyridine derivatives as potential topoisomerase I inhibitors by scaffold modification” (J Med Chem, 2009):

Assays:
[1] = Cytotoxicity against estrogen receptor-negative human […] cells expressing p53 mutant after 48 hrs by SRB assay; format: functional, cell-based
Outline: (§1)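 Cell lines came from CCRC, Taiwan. Cells were seeded at about 5 × 10^3 per well and left overnight. They were then given serum-free medium containing 0-10 μM compound (0.08-10 μM serial dilutions) for 48 h at 37 °C. Cells were fixed with TCA (10% final), stained with SRB (0.4% final), and the dye was dissolved in 10 mM Tris with A515 read. IC50 was taken from a fitted log concentration-response curve.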

[2] = system: A549; assay: Cytotoxicity against human A549 cells expressing wild type p53 after 48 hrs by SRB assay; format: functional, cell-based; settings: A549, 48 h; outline: as §1
[3] = system: HepG2; assay: Cytotoxicity against human HepG2 cells expressing wild type p53 after 48 hrs by SRB assay; format: functional, cell-based; settings: HepG2, 48 h; outline: as §1
[4] = system: KB; assay: Cytotoxicity against human KB cells after 48 hrs by MTT assay; format: functional, cell-based
[5] = system: A2780; assay: Cytotoxicity against human A2780 cells after 48 hrs by MTT assay; format: functional, cell-based; settings: A2780, 48 h
[6] = system: Bel-7402; assay: Cytotoxicity against human Bel7402 cells after 48 hrs by MTT assay; format: functional, cell-based; settings: Bel-7402, 48 h
[7] = system: HeLa; assay: Cytotoxicity against p53-deficient human HeLa cells after 48 hrs by SRB assay; format: functional, cell-based; outline: as §1
[8] = system: HT-29; assay: Cytotoxicity against human HT-29 cells expressing p53 mutant after 48 hrs by SRB assay; format: functional, cell-based; settings: HT-29, 48 h; outline: as §1
[9] = system: AGS; assay: Cytotoxicity against human AGS cells expressing wild type p53 after 48 hrs by SRB assay; format: functional, cell-based; outline: as §1
[10] = system: MCF7; assay: Cytotoxicity against estrogen receptor-positive human MCF7 cells expressing wild type p53 after 48 hrs by SRB assay; format: functional, cell-based; settings: MCF7, 48 h; outline: as §1
[11] = Cytotoxicity against p53-deficient human Hep3B cells after 48 hrs by SRB assay; format: functional, cell-based, Hep 3B2; outline: as §1
[12] = system: PC-3; assay: Cytotoxicity against p53-deficient human PC3 cells after 48 hrs by SRB assay; format: functional, cell-based; settings: PC-3, 48 h; outline: as §1
[13] = system: U-937; assay: Cytotoxicity against human U937 cells expressing p53 mutant after 48 hrs by SRB assay; format: functional, cell-based; settings: U-937, 48 h
[14] = system: THP-1; assay: Cytotoxicity against human THP1 cells expressing p53 mutant after 48 hrs by SRB assay; format: functional, cell-based; settings: THP-1, 48 h
[15] = system: K562; assay: Cytotoxicity against p53-deficient human K562 cells after 48 hrs by SRB assay; format: functional, cell-based; settings: K562, 48 h

Row | SMILES | GI50 [1] | IC50 [1] | GI50 [2] | IC50 [2] | GI50 [3] | IC50 [3] | IC50 [4] | IC50 [5] | IC50 [6] | GI50 [7] | IC50 [7] | GI50 [8] | IC50 [8] | GI50 [9] | IC50 [9] | GI50 [10] | IC50 [10] | GI50 [11] | IC50 [11] | GI50 [12] | other results
1 | CCn1cc(-c2nc3ccc(Cl)cc3[nH]2)c(=O)c2cc(F)c(N3CCNCC3)cc21 | 0.9 µM | 2.3 µM | 1 µM | 0.5 µM | 1.8 µM | 3.7 µM | 1.6 µM | 4.9 µM | 2.8 µM | 1.2 µM | 4.2 µM | 1.8 µM | 4.7 µM | 4.5 µM | 1 µM | 4.2 µM | 4.5 µM | 0.9 µM | 2.3 µM | 3.3 µM | IC50 [12]: 4.8 µM; IC50 [13]: 4.2 µM; IC50 [14]: 2.8 µM; IC50 [15]: 2.7 µM
2 | CCn1cc(-c2nc3ccccc3s2)c(=O)c2cc(F)c(N3CCNCC3)cc21 |  |  |  |  |  |  | 28.7 µM | 11.3 µM | 24.3 µM |  |  |  |  |  |  |  |  |  |  |  | 
3 | CCn1cc(-c2nc3ccccc3s2)c(=O)c2cc(F)c(N3CCNCC3)nc21 |  |  |  |  |  |  | 2.4 µM | 2.7 µM | 2.4 µM |  |  |  |  |  |  |  |  |  |  |  | 
4 | CCn1cc(-c2nc3ccccc3o2)c(=O)c2cc(F)c(N3CCN(C)CC3)cc21 |  |  |  |  |  |  | 87.4 µM | 0.7 µM | 2 µM |  |  |  |  |  |  |  |  |  |  |  | 
5 | CCn1cc(-c2nc3ccccc3s2)c(=O)c2cc(F)c(N3CCN(C)CC3)cc21 |  |  |  |  |  |  | 19 µM | 114 µM | 24 µM |  |  |  |  |  |  |  |  |  |  |  | 
6 | CCn1cc(-c2nc3ccc([N+](=O)[O-])cc3s2)c(=O)c2cc(F)c(N3CCN(C)CC3)cc21 | > 10 µM | > 10 µM | 4.7 µM | 10 µM | > 10 µM | > 10 µM | 5.8 µM | 4.3 µM | 7.7 µM | > 10 µM | > 10 µM | > 10 µM | > 10 µM | 2.6 µM | 4.5 µM | > 10 µM | > 10 µM | > 10 µM | > 10 µM | 5.5 µM | IC50 [12]: 7.5 µM; IC50 [13]: > 10 µM; IC50 [14]: > 10 µM; IC50 [15]: > 10 µM
7 | CCn1cc(-c2nc3ccccc3o2)c(=O)c2cc(F)c(N3CCNC(C)C3)c(F)c21 (configuration not stated) |  |  |  |  |  |  | 18.9 µM | 83.5 µM | 5.7 µM |  |  |  |  |  |  |  |  |  |  |  | 
8 | CCn1cc(-c2nc3ccc([N+](=O)[O-])cc3[nH]2)c(=O)c2cc(F)c(N3CCNC(C)C3)c(F)c21 (configuration not stated) | 1.8 µM | 5.5 µM | 0.6 µM | 2.4 µM | 1.5 µM | 4.2 µM | 2.3 µM | 2.3 µM | 1.1 µM | 1.4 µM | 2.4 µM | 4.2 µM | 7.5 µM | 2.6 µM | 8.2 µM | 2.6 µM | 4.9 µM | 1.6 µM | 5.5 µM | 7.9 µM | IC50 [12]: 9.6 µM; IC50 [13]: > 10 µM; IC50 [14]: 7.8 µM; IC50 [15]: 4.7 µM
9 | CCn1cc(-c2nc3ccc([N+](=O)[O-])cc3o2)c(=O)c2cc(F)c(N3CCN(C)CC3)cc21 |  |  |  |  |  |  | 40.3 µM | 39.6 µM | 50.2 µM |  |  |  |  |  |  |  |  |  |  |  | 
10 | CCn1cc(-c2nc3ccccc3[nH]2)c(=O)c2cc(F)c(N3CCNCC3)nc21 | 3.3 µM | 10 µM | 4.9 µM | 7.8 µM | 6.8 µM | 9.1 µM | 2 µM | 4.8 µM | 4.1 µM | 6.4 µM | 10 µM | > 10 µM | > 10 µM | 2.1 µM | 6.6 µM | 8.3 µM | 9.5 µM | 3.7 µM | 7.8 µM | > 10 µM | IC50 [12]: > 10 µM; IC50 [13]: > 10 µM; IC50 [14]: > 10 µM; IC50 [15]: 9.1 µM
11 | CCn1cc(-c2nc3ccc(N)cc3[nH]2)c(=O)c2cc(F)c(N3CCNCC3)nc21 | > 10 µM | > 10 µM | 0.5 µM | > 10 µM | > 10 µM | > 10 µM | 30.1 µM | 42.3 µM | 93.3 µM | > 10 µM | > 10 µM | > 10 µM | > 10 µM | 6.7 µM | 9.2 µM | > 10 µM | > 10 µM | > 10 µM | > 10 µM | > 10 µM | IC50 [12]: > 10 µM; IC50 [13]: > 10 µM; IC50 [14]: 8.2 µM; IC50 [15]: > 10 µM
12 | CCn1cc(-c2nc3ccc([N+](=O)[O-])cc3s2)c(=O)c2cc(F)c(N3CCNCC3)cc21 |  |  |  |  |  |  | 0.7 µM | 0.7 µM | 1.8 µM |  |  |  |  |  |  |  |  |  |  |  | 
13 | CCn1cc(-c2nc3ccc([N+](=O)[O-])cc3[nH]2)c(=O)c2cc(F)c(N3CCN(C)CC3)cc21 |  |  |  |  |  |  | 2.5 µM | 4.7 µM | 4.4 µM |  |  |  |  |  |  |  |  |  |  |  | 
14 | C[C@H]1COc2c(N3CCN(C)CC3)c(F)cc3c(=O)c(-c4nc5ccccc5s4)cn1c23 |  |  |  |  |  |  | 60.2 µM | 26.6 µM | 92.2 µM |  |  |  |  |  |  |  |  |  |  |  | 
